HNF4A DNA FP: change in binding of human HNF4A to DNA, primary screen, biochemical, fluorescence polarization, FITC-DNA; 1 h; activity change, % at 10 µM; 360,000 tested, 0.3% active; AID 1224865, 2016; in the data active = activity change above about 30%, passing the limit was not always enough
Target sequence (P41235 whole entry, looked up): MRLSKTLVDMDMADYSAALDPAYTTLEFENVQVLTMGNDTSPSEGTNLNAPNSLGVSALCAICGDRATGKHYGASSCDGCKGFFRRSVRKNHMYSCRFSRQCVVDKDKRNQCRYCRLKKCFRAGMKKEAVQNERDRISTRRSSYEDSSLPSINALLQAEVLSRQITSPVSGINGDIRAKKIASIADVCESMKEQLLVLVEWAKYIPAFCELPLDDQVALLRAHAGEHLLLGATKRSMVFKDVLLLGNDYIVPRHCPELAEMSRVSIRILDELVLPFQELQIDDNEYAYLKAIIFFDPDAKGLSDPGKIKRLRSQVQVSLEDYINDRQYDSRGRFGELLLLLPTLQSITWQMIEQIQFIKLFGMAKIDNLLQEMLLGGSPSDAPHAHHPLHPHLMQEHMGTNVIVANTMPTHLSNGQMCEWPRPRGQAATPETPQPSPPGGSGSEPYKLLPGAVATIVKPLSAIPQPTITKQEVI
Myeloid diff 2: induction of myeloid progenitor differentiation, primary screen, cell-based, flow cytometry, MLPCN library. calls only at 10 µM. AID 624256, 2012. ER-HoxA9 myeloid progenitors, lysozyme-GFP differentiation. 360,000 tested, 1% active;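 active = normalized GFP-positive differentiation at or above the plate's own cutoff, the solvent-only control mean plus 3 SD; inconclusive = no clear call, values can overlap the other calls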;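 also: cells exposed to compound for four days before flow analysis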
Granule exo inh: LAMP-1 surface exposure blockers, TALL-104 cells – cell-based, flow cytometry, MLPCN library, primary screen | inhibition, % at 10 µM | AID 651702, 2012 | 360,000 tested, 0.66% active | TALL-104 LAMP-1 surface exposure; cells stimulated with thapsigargin and PMA;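 active = inhibition above about 55%, limit read from the data; inconclusive = no clear call, values can overlap the other calls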
CSN deneddyl inh: inhibitors of CSN-mediated cullin deneddylation, primary screen, biochemical, fluorescence polarization, uHTS; COP9 signalosome complex subunit 5 (Homo sapiens), Q92905; Purified CSN, SCF-Nedd8-OG deneddylation; inhibition, % at 12.5 µM; 360,000 tested, 0.38% active;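 active = pattern-corrected inhibition above about 35%, with an unprinted fluorescence ratio check between 0.5 and 1.5, limit read from the data, passing the limit was not always enough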;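 also: 0% = enzyme with substrate and 100% = substrate without enzyme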
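Assay system: HEK293T-derived human Csn5 enzyme; quantity: 0.24 nM enzyme; medium: Tris/NaCl/DTT buffer, pH 7.5; also added: substrate SCFSkp2-Nedd8OG, 10 nM; doses: 12.5 µM compound; schedule: 90 min reaction at room temperature; signal: FP; read-out: % inhibition of substrate cleavage by Csn5; benchmarks: substrate-only high control, full reaction low control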
Myeloid diff CP1: inducers of myeloid progenitor differentiation, confirmation, cell-based, GFP/Mac1 flow cytometry, cherry pick 01; ER-HoxA9 myeloid progenitors, GFP/Mac1 double-positive flow; AID 651706, 2012; shares compounds with Myeloid diff 2; 2,300 tested, 2% active; calls only;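 active = share of green or green-and-red cells above 9 and 9% in run 1 or 4 and 3% in run 2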
GFP autofluor: flagged as fluorescent in myeloid differentiation counter-screen; shares compounds with Myeloid diff 2; ER-HoxA9 myeloid progenitors, no estrogen, GFP autofluorescence flow cytometry; vehicle wells 0%, positive control 100%; fluorescence response, % (concentration not given with the values); 2,300 tested, 7.4% active; AID 651707;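 active = over 5% cells positive for green fluorescent reporter, or over 2% positive for both it and APC stain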;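 also: range taken on the double positive population between DMSO and positive control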
Starred values were filed as active, the others as inactive; i = inactive; ? = inconclusive; nt = no result shown; + = active, no number. Hits are enriched below; roughly 2.2% of the tested compounds scored in any of these assays.

SMILES	HNF4A DNA FP	Myeloid diff 2	Granule exo inh	CSN deneddyl inh	Myeloid diff CP1	GFP autofluor
CSc1nnc(N2C(=O)C(O)=C(C(=O)c3ccco3)C2c2ccccc2)s1 (centres undefined)	-12	i	-12	-4	nt	nt
CC(NC(=O)c1ccc(F)cc1F)C1CC2CCC1C2 (centres undefined)	1	?	-4	4	nt	nt
Cc1ccc(N)cc1NC(=O)CN1CCOCC1	4	i	-7	0	nt	nt
Cc1cc(-c2ccc([N+](=O)[O-])cc2)nc2ccccc12	1	i	1	6	nt	nt
Cc1cccc(C(=O)NCc2nnc(SCC(=O)Nc3nncs3)n2C)c1	-2	i	-15	3	nt	nt
O=C(NC1CCCCC1)C1CCN(S(=O)(=O)c2cccc3nonc23)CC1	2	i	-5	3	nt	nt
CCCS(=O)(=O)NC(=O)C1(C)CCCN(C(=O)c2cc(C)nn2C(C)(C)C)C1 (centres undefined)	3	i	-6	-1	i	0
O=C(NC(=S)Nc1ccc(Cc2ccncc2)cc1)c1ccccc1	5	+	21	-10	i	5.4*
CCOC(=O)c1c(NC(=O)CNCCOC)sc2c1CCCC2	-4	i	-6	-3	i	0
O=C1/C(=C/c2ccc(O)c([N+](=O)[O-])c2)SC(=S)N1Cc1ccccc1	29	i	?	21	nt	nt
COc1cc(CNc2ccc(N3CCN(C(C)=O)CC3)cc2)ccc1OCc1ccc(F)cc1	2	i	1	-2	i	0
O=C(Nc1ccc(Br)cc1)Nc1cnccn1	1	i	-2	-2	nt	nt
COc1ccc(C[C@@H]2CN3C(=NC[C@@H]3C)N2CCNC(=O)c2ccc(C)c(Br)c2)cc1	-3	+	-3	99	i	0
CC(=O)Nc1ccc(NC(=O)c2ccco2)cc1	4	i	3	-1	nt	nt
O=C(NC1CCCCC1)c1cccc(N2C(=O)CCC2=O)c1	2	i	28	3	nt	nt
CCc1cccc(OCC(O)Cn2c(N3CCCCC3)nc3c2c(=O)[nH]c(=O)n3C)c1 (centres undefined)	-1	i	4	0	nt	nt
CCc1ccc(NC(=O)CSc2nnc(CNC(=O)c3ccc(OC)cc3)o2)cc1	3	i	-2	-5	nt	nt
NC(=O)NC(Cc1ccccc1)c1ccccc1 (centres undefined)	-1	+	1	-5	i	0
CCCCN1C(N)=NC[C@@H]1Cc1ccc(O)cc1	3	+	4	5	i	1
c1ccc(Cn2ncc3c(NCc4ccco4)ncnc32)cc1	-3	i	2	1	i	0
Cc1ccc(C(=O)N/C(=C\c2cn(S(=O)(=O)N(C)C)c3ccccc23)C(=O)NCCCN2CCOCC2)cc1	3	i	10	-2	nt	nt
CCc1nc2ccc(C(=O)NCCCn3ccnc3)cn2c1N(C)C(=O)C1CCCCC1	1	i	-2	-1	nt	nt
O=C(NC(=S)Nc1cccc(NC(=S)NC(=O)c2ccccc2)c1)c1ccccc1	12	+	1	20	i	1
CC(C)c1ccc(/C=C(\c2nc3ccccc3[nH]2)S(=O)(=O)c2ccccc2)cc1	3	+	3	-2	i	0
CCOc1ccc(NC(=O)CN(C)C(=O)c2ccc3nc(CC)c(CC)nc3c2)cc1OCC	3	i	2	0	nt	nt
SMILES	HNF4A DNA FP	Myeloid diff 2	Granule exo inh	CSN deneddyl inh	Myeloid diff CP1	GFP autofluor
O=C(Nc1ccc(S(=O)(=O)N2CCOCC2)cc1)c1ccccc1Br	1	i	-8	-3	nt	nt
CC(OC(=O)c1ccccc1NCCO)C(=O)NCC(=O)Nc1ccc(F)c(F)c1F (centres undefined)	-1	i	10	4	nt	nt
O=C(NCc1ccccc1)C1=C[C@@H](c2csc3ccccc23)C[C@@H](OCc2ccc(CO)cc2)O1	-6	+	-14	-7	i	0
COc1cccc(C(=O)NCCS(=O)(=O)N(C)Cc2ccccc2)c1	1	nt	1	-4	nt	nt
CCC(C)[C@H](NC(=O)[C@@H]1Cc2c([nH]c3ccccc23)C2c3ccccc3C(=O)N21)C(=O)NCC1CCCO1 (some centres undefined)	-6	+	-1	-1	i	0
COCc1cc(=O)[nH]c(Nc2nc3ccc(C)cc3o2)n1	4	i	-4	2	i	4
O=c1oc2ccccc2c(Nc2ccccc2O)c1[N+](=O)[O-]	4	+	-10	-4	i	0
Cc1ccc(O)c(NC(=O)CCC2CCCCC2)c1	-2	i	0	1	i	0
Cc1cc2oc(C(=O)NCC(c3ccco3)N3CCCC3)c(C)c2cc1C (centres undefined)	3	i	1	6	nt	nt
O=c1[nH][nH]cc1C=Nc1cc(Cl)ccc1O	0	i	2	6	i	0
Nc1ccc2c(c1)C(=O)c1ccccc1C2=O	0	i	-3	-7	nt	nt
CCOC(=O)CNS(=O)(=O)c1cc(-c2n[nH]c(=O)c3ccccc23)ccc1C	1	i	-2	-5	nt	nt
CCOC(=O)C1C(c2cc(OC)c(O)c(OC)c2)NC(=S)NC1(O)C(F)(F)F (centres undefined)	0	i	-1	-11	nt	nt
Cc1ccc(S(=O)(=O)N(C)Cc2cc3ccccc3[nH]c2=O)cc1	1	i	-2	3	i	0
CCCCCCC/C=N/Nc1nnc(Cc2ccccc2)c(=O)[nH]1	1	i	-19	-1	nt	nt
CCN(CC)C(=O)c1sc2nc(-c3cccs3)cc(-c3ccc(Cl)cc3)c2c1N	10	i	2	2	nt	nt
Cc1ccccc1OCc1nnc(SCCN2CCCC2)n1-c1ccccc1	-1	+	1	0	i	0
CC1(C)CC2CC(C)(CN2C(=O)COC(=O)c2ccc(NC(=O)CC#N)cc2)C1 (centres undefined)	2	i	-2	-3	nt	nt
Cc1nn(C)c(Sc2ccccc2N)c1[N+](=O)[O-]	6	i	42	-5	i	1
COCCNC(=O)C1CCCN(C(=O)c2ccc(OC)c(F)c2)CC1 (centres undefined)	2	i	36	0	nt	nt
CC(=O)Nc1ccc(C2=CC(=O)C[C@H](c3ccc(Cl)cc3)C2)cc1	3	i	8	-2	+	0
Nc1ncnc2c1ncn2[C@@H]1O[C@H](CNS(=O)(=O)C2CC2)[C@@H](O)[C@H]1O	1	i	0	-1	nt	nt
